Consider 84 variants from the RNAGym collection of RNA variant scans (doi:10.1038/s41586-018-0170-7).

Sequences and labels used below:
B1: tRNA (parent)
chain: GUUCCGUUGGCGUAAUGGUAACGCGUCUCCCUCCUAAGGAGAAGACUGCGGGUUCGAGUCCCGUACGGAACG

This data set covers variants of B1. Put plainly: yeast fitness, log relative to wild type (ln ratio); higher = fitter; tRNA-Arg(CCU), competitive growth, 37 C, 1 M NaCl. The gist of the method:
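BY4742 cells without the chromosomal tRNA-Arg(CCU) gene carried a combinatorial variant library on a HIS3 centromeric plasmid, from two independent transformations. After 4 generations in SC-HIS at 30 °C, pools spent ~6.5 generations (~26.5 h) in SC-HIS 1M NaCl at 37 °C, giving three outputs per input, and 125 bp paired-end Illumina reads counted the variants. Fitness is the natural log of each genotype's generations over the wild type's, with generations taken as OD-scaled log2 output/input frequency weighted by inverse variance across replicates.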
G1A U2C C27U C66U A69G A70G: the “yeast fitness (ln)” value was -0.313.

As for G1A U2C C66U A70G C71U, the “yeast fitness (ln)” value is 0.00307.

Consider G1A U2C G6A C27U C46U A70G C71U, for which the “yeast fitness (ln)” value was -0.0986.

For G1A U2C C27U A43C A70U C71U, the “yeast fitness (ln)” value was -0.175.

G1A U2C C46U C66U: the “yeast fitness (ln)” value is -0.00756.

Consider G1A U2C C27U C46U C66U A69G A70U, for which the “yeast fitness (ln)” value was -0.184.

In the case of G1A U2C C27U C46U C66U A69G A70G, the “yeast fitness (ln)” value is -0.11.

Take G1A U2C C27U A43C C46U C66A A69G A70G C71U: the “yeast fitness (ln)” value was -0.158.

G1A U2C G6A C46U C66U A70U: the “yeast fitness (ln)” value is -0.182.

Consider G1A U2C G6A C46U C66U A70G, for which the “yeast fitness (ln)” value was -0.0233.

As for G1A U2C C27U C66U A69G A70G C71U, the “yeast fitness (ln)” value was -0.585.

Take G1A U2C C46U: the “yeast fitness (ln)” value is -0.0408.

Take G1A U2C C46U C66A A70U: the “yeast fitness (ln)” value is -0.0262.

On to G1A U2C C27U C66U A70G C71U, for which the “yeast fitness (ln)” value is -0.127.

As for G1A U2C G6A C27U, the “yeast fitness (ln)” value was -0.0466.

As to G1A U2C C46U C66U A69G A70G, the “yeast fitness (ln)” value was -0.127.

With G1A U2C C46U C66U A69G A70U, the “yeast fitness (ln)” value is -0.152.

For the variant G1A U2C G6U A43C C66A A70G C71U, the “yeast fitness (ln)” value was -0.0204.

For the variant G1A U2C G6A A43C C66U A69G A70G C71U, the “yeast fitness (ln)” value is -0.0387.

For the variant G1A U2C G6A C27U A43C C46U C66U A70U C71U, the “yeast fitness (ln)” value is -0.252.

On to G1A U2C A43C C71U, for which the “yeast fitness (ln)” value is -0.185.

Turning to G1A U2C G6A A43C C46U C66U, the “yeast fitness (ln)” value is -0.085.

Regarding G1A U2C G6U A43C C46U A69G A70G C71U, the “yeast fitness (ln)” value is -0.124.

For G1A U2C C27U A43C C46U C66U C71U, the “yeast fitness (ln)” value was -0.241.

Turning to G1A U2C G6A C27U A43C C46U C66U C71U, the “yeast fitness (ln)” value is -0.128.

Consider G1A U2C C46U A69G A70U, for which the “yeast fitness (ln)” value is -0.016.

As to G1A U2C C46U A69G A70G, the “yeast fitness (ln)” value is -0.029.

For G1A U2C C27U A43C A70G C71U, the “yeast fitness (ln)” value is -0.0249.

For G1A U2C C27U A43C C46U C66A A70U C71U, the “yeast fitness (ln)” value is -0.27.

On to G1A U2C G6U C27U A43C C46U C66U A69G A70U C71U, for which the “yeast fitness (ln)” value is -0.398.

On to G1A U2C G6U C27U A43C C46U A70G, for which the “yeast fitness (ln)” value is -0.207.

With G1A U2C G6U C27U A43C C46U A70U, the “yeast fitness (ln)” value was -0.151.

On to G1A U2C G6A C27U C66U A69G A70U, for which the “yeast fitness (ln)” value is -0.0942.

For G1A U2C C46U C66A A70U C71U, the “yeast fitness (ln)” value is -0.0833.

With G1A U2C G6A C46U C66U A69G A70G, the “yeast fitness (ln)” value was -0.0859.

In the case of G1A U2C G6A C46U C66U A69G A70U, the “yeast fitness (ln)” value is -0.0207.

Regarding G1A U2C C27U A43C C46U A70U C71U, the “yeast fitness (ln)” value is -0.221.

Regarding G1A U2C G6A A70U C71U, the “yeast fitness (ln)” value is -0.126.

For the variant G1A U2C C27U A43C C66A A70U C71U, the “yeast fitness (ln)” value is -0.331.

On to G1A U2C G6U A43C C46U, for which the “yeast fitness (ln)” value stood at 0.0223.

On to G1A U2C G6U A43C C46U C66A A70U C71U, for which the “yeast fitness (ln)” value is -0.425.

Take G1A U2C G6A C27U A43C C46U C66U A69G A70G C71U: the “yeast fitness (ln)” value was -0.0617.

G1A U2C G6A C27U C66U A70U: the “yeast fitness (ln)” value is -0.141.

G1A U2C G6A C27U C66U A70G: the “yeast fitness (ln)” value was -0.128.

For the variant G1A U2C C27U C46U C66A C71U, the “yeast fitness (ln)” value was -0.12.

Take G1A U2C G6U A43C C46U C66U A70U: the “yeast fitness (ln)” value was -0.167.

As for G1A U2C C46U C66U A69G A70G C71U, the “yeast fitness (ln)” value was -0.0168.

Consider G1A U2C C27U C46U C66A A70U C71U, for which the “yeast fitness (ln)” value was -0.15.

For G1A U2C G6A C46U A70U C71U, the “yeast fitness (ln)” value was -0.00949.

As to G1A U2C C27U C46U C66U A70U C71U, the “yeast fitness (ln)” value was -0.147.

Take G1A U2C G6A C27U C46U C66U C71U: the “yeast fitness (ln)” value was -0.348.

Turning to G1A U2C C46U C66U A70U C71U, the “yeast fitness (ln)” value is -0.175.

On to G1A U2C C27U C46U C66U A70G C71U, for which the “yeast fitness (ln)” value is -0.0522.

As to G1A U2C G6A C27U C46U, the “yeast fitness (ln)” value is -0.0428.

For G1A U2C G6A C27U A43C C46U A70U, the “yeast fitness (ln)” value was -0.125.

For G1A U2C G6A C27U A43C C46U A70G, the “yeast fitness (ln)” value worked out at 0.0488.

G1A U2C G6A C46U C66U A69G A70G C71U: the “yeast fitness (ln)” value was -0.0172.

On to G1A U2C G6A C66U, for which the “yeast fitness (ln)” value was -0.121.

As for G1A U2C G6A C27U C46U C71U, the “yeast fitness (ln)” value was -0.157.

Regarding G1A U2C G6A C27U A70G C71U, the “yeast fitness (ln)” value is -0.273.

Turning to G1A U2C G6A A43C, the “yeast fitness (ln)” value was -0.0264.

Regarding G1A U2C C27U C46U A69G A70G C71U, the “yeast fitness (ln)” value was -0.0376.

Take G1A U2C G6U A43C C66A A70G: the “yeast fitness (ln)” value is -0.0507.

As for G1A U2C G6A A70G C71U, the “yeast fitness (ln)” value is -0.0357.

Regarding G1A U2C G6A A43C C66U A70G, the “yeast fitness (ln)” value was -0.12.

For the variant G1A U2C G6A A43C C66U A70U, the “yeast fitness (ln)” value was -0.083.

For the variant G1A U2C C46U A69G C71U, the “yeast fitness (ln)” value is -0.134.

Take G1A U2C A43C C46U C66U A70U: the “yeast fitness (ln)” value is -0.132.

Turning to G1A U2C A43C C66U A70G C71U, the “yeast fitness (ln)” value was -0.272.

Regarding G1A U2C G6A A43C C46U A70G, the “yeast fitness (ln)” value is -0.0508.

Consider G1A U2C G6A A43C C46U A70U, for which the “yeast fitness (ln)” value is -0.034.

G1A U2C G6A A43C C46U C71U: the “yeast fitness (ln)” value is -0.0914.

Regarding G1A U2C C27U C66U A70G, the “yeast fitness (ln)” value was -0.0715.

Regarding G1A U2C C27U C66U A70U, the “yeast fitness (ln)” value is -0.108.

On to G1A U2C G6U A43C C46U C66U A69G A70G C71U, for which the “yeast fitness (ln)” value is -0.201.

Take G1A U2C G6A C46U A70G: the “yeast fitness (ln)” value was -0.179.

As for G1A U2C G6A C46U A70U, the “yeast fitness (ln)” value is -0.0702.

Take G1A U2C G6A C27U C46U A69G A70U: the “yeast fitness (ln)” value was -0.07.

Turning to G1A U2C G6U A43C C46U C66A A69G A70G C71U, the “yeast fitness (ln)” value was -0.0061.

Turning to G1A U2C G6U C27U A43C C46U C66A A69G A70G C71U, the “yeast fitness (ln)” value was -0.0612.

On to G1A U2C G6U C27U A43C A69G A70U C71U, for which the “yeast fitness (ln)” value is -0.282.

For G1A U2C G6U A43C C46U C66U A70G C71U, the “yeast fitness (ln)” value was -0.267.

Turning to G1A U2C G6U C27U A43C C46U C66A A70G C71U, the “yeast fitness (ln)” value is -0.0221.

G1A U2C G6A C27U C46U A69G A70G C71U: the “yeast fitness (ln)” value is -0.489.
